Experimental findings from ChEMBL document CHEMBL1138835, “Inhibitors of multiple mutants of Plasmodium falciparum dihydrofolate reductase and their antimalarial activities” (J Med Chem, 2004) are described below.

Bounds are passed on as bounds.

For assay [1], the target named is Bifunctional dihydrofolate reductase-thymidylate synthase (Plasmodium falciparum K1, UniProt P13922, C59R/I164L/S108N). As to the kind of experiment: Binding affinity towards mutant dihydrofolate reductase (C59R+S108N+I164L DHFR) of Plasmodium falciparum.
Assay [2] relates to KB. Nature of the assay: In vitro cytotoxicity against Plasmodium falciparum infected KB cell line. Format: functional, cell-based. The conditions noted are these: Homo sapiens. The method, boiled down: (§1)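 Cytotoxicity (IC50, μM) run against three mammalian lines: Vero (African green monkey kidney fibroblasts), KB (human epidermoid carcinoma) and BC (human breast cancer). Testing followed the Skehan et al. protocol.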

Assay [3] deals with BC. As to the kind of experiment: In vitro cytotoxicity against BC cell line. The conditions noted are these: Homo sapiens.
For assay [4], the system named is Bifunctional dihydrofolate reductase-thymidylate synthase (Plasmodium falciparum K1), P13922 [UNDEFINED MUTATION]. Nature of the assay: Ratio of binding affinity for mutant (C59R+S108N+I164L) to that of wild type dihydrofolate reductase. The method, boiled down:
(§2)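 Each ratio is Ki for the mutant PfDHFR divided by Ki for wild-type PfDHFR. The recombinant enzymes were expressed in E. coli BL21(DE3)pLysS and purified on methotrexate-Sepharose. Ki was derived assuming inhibitors compete with substrate binding.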

Assay [5] deals with Bifunctional dihydrofolate reductase-thymidylate synthase (Plasmodium falciparum K1, UniProt P13922, C59R/N51I/S108N). Nature of the assay: Binding affinity towards mutant dihydrofolate reductase (N51I+C59R+S108N DHFR) of Plasmodium falciparum.
In assay [6] the test system is BC. As to the kind of experiment: Relative antiplasmodial activity to cytotoxicity in Plasmodium falciparum Csl-2 infected BC cells. Format: functional.
Assay [7] concerns the target Bifunctional dihydrofolate reductase-thymidylate synthase (Plasmodium falciparum K1, UniProt P13922, C59R/I164L/N51I/S108N). Nature of the assay: Binding affinity towards mutant dihydrofolate reductase (N51I+C59R+S108N+I164L DHFR) of Plasmodium falciparum.
The test system of assay [8] is KB. As to the kind of experiment: Relative antiplasmodial activity to cytotoxicity in Plasmodium falciparum V1/S infected KB cells. Format: functional.
In assay [9] the test system is BC. Nature of the assay: Relative antiplasmodial activity to cytotoxicity in Plasmodium falciparum TM4/8.2 infected BC cells. Format: functional.
Assay [10] deals with Bifunctional dihydrofolate reductase-thymidylate synthase (Plasmodium falciparum K1, UniProt P13922). Nature of the assay: Binding affinity towards wild-type dihydrofolate reductase of Plasmodium falciparum.
Assay [11] deals with Bifunctional dihydrofolate reductase-thymidylate synthase (Plasmodium falciparum K1), P13922 [UNDEFINED MUTATION]. As to the kind of experiment: Ratio of binding affinity for mutant (N51I+C59R+S108N+I164L) to that of wild type dihydrofolate reductase. The method, boiled down:
as §2

Assay [12] shares this test system. As to the kind of experiment: Ratio of binding affinity for mutant (A16V+S108T) to that of wild type dihydrofolate reductase. The method, boiled down:
as §2

In assay [13] the target is Bifunctional dihydrofolate reductase-thymidylate synthase (Plasmodium falciparum K1) (UniProt P13922). As to the kind of experiment: Ratio of binding affinity for mutant (N51I+C59R+S108N) to that of wild type dihydrofolate reductase. The method in brief:
as §2

The test system of assay [14] is Vero. Nature of the assay: Relative antiplasmodial activity to cytotoxicity in Plasmodium falciparum Csl-2 infected Vero cells. Format: functional.
In assay [15] the test system is Vero. Nature of the assay: Relative antiplasmodial activity to cytotoxicity in Plasmodium falciparum TM4/8.2 infected Vero cells. Format: functional.
In assay [16] the test system is KB. Nature of the assay: Relative antiplasmodial activity to cytotoxicity in Plasmodium falciparum TM4/8.2 infected KB cells. Format: functional.
In assay [17] the test system is KB. Nature of the assay: Relative antiplasmodial activity to cytotoxicity in Plasmodium falciparum Csl-2 infected KB cells. Format: functional.
Assay [18] relates to Vero. Nature of the assay: In vitro cytotoxicity against Plasmodium falciparum infected vero cell line. Format: functional, cell-based. The conditions noted are these: Chlorocebus sabaeus. The method in brief: as §1
In assay [19] the test system is Vero. As to the kind of experiment: Relative antiplasmodial activity to cytotoxicity in Plasmodium falciparum V1/S infected Vero cells. The assay is classed as functional.
The target in assay [20] is Bifunctional dihydrofolate reductase-thymidylate synthase (Plasmodium falciparum K1, UniProt P13922, A16V/S108T). Nature of the assay: Binding affinity towards mutant dihydrofolate reductase (A16V+S108T DHFR) of Plasmodium falciparum.
Chain of Bifunctional dihydrofolate reductase-thymidylate synthase (Plasmodium falciparum K1, UniProt P13922, A16V/S108T) (P13922 whole entry, looked up, stated change not applied): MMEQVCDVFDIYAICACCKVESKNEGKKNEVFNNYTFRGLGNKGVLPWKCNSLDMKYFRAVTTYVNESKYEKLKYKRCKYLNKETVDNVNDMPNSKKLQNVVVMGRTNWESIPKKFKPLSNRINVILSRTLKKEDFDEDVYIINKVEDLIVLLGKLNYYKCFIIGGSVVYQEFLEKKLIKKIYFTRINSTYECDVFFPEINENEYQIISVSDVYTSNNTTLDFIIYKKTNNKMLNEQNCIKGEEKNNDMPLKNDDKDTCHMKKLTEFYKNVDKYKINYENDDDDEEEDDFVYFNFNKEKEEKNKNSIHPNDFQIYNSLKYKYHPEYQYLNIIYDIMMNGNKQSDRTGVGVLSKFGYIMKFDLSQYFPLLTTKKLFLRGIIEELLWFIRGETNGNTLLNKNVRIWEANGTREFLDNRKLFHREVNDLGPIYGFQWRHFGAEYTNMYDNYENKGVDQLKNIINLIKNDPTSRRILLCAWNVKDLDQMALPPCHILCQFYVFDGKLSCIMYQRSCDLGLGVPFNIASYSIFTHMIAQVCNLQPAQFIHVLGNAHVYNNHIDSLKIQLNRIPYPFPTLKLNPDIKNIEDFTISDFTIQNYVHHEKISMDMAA

Chain of Bifunctional dihydrofolate reductase-thymidylate synthase (Plasmodium falciparum K1, UniProt P13922, C59R/I164L/S108N) (P13922 whole entry, looked up, stated change not applied): as above
Chain of Bifunctional dihydrofolate reductase-thymidylate synthase (Plasmodium falciparum K1) (P13922 whole entry, looked up): as the sequence (P13922 whole entry, looked up, stated change not applied) above
Chain of Bifunctional dihydrofolate reductase-thymidylate synthase (Plasmodium falciparum K1, UniProt P13922, C59R/I164L/N51I/S108N) (P13922 whole entry, looked up, stated change not applied): as above
Chain of Bifunctional dihydrofolate reductase-thymidylate synthase (Plasmodium falciparum K1, UniProt P13922, C59R/N51I/S108N) (P13922 whole entry, looked up, stated change not applied): as above
Chain of Bifunctional dihydrofolate reductase-thymidylate synthase (Plasmodium falciparum K1), P13922 [UNDEFINED MUTATION] (P13922 whole entry, looked up, stated change not applied): as above
Chain of Bifunctional dihydrofolate reductase-thymidylate synthase (Plasmodium falciparum K1, UniProt P13922) (P13922 whole entry): as the sequence (P13922 whole entry, looked up, stated change not applied) above

As for `CC1(C)N=C(N)N=C(N)N1c1ccc(Cl)cc1` [CYCLOGUANIL], the inhibitory constant (Ki) came to 285 nM in [1], 31.4 nM in assay [5], 420 nM in assay [7] and 1.5 nM in [10]. Further, the IC50 is 41000 nM in the assay with KB [2], above 50000 nM in the assay on BC [3] and above 50000 nM in the assay with Vero [18]. Also, the Ratio is 190 in [4], 280 in assay [11], 876 in assay [12] and 20.9 in assay [13]. Moreover, the Safety ratio with BC [6] was above 1.3; with KB [8], below 0.4; in the assay on BC [9] it was above 1250; with Vero [14], above 1.3; with Vero [15], above 1250; with KB [16], 1025. For the same compound, the Safety ratio in the assay on KB [17] was found to be 1.1.

With `COc1ccc(CCCc2nc(N)nc(N)c2-c2cccc(Cl)c2)cc1`, the inhibitory constant (Ki) in [1] amounted to 2.9 nM; in assay [5] it was 1.3 nM; in assay [7] it was 2 nM; in assay [10], 2.2 nM. Besides, half-maximal inhibition in the assay with BC [3] (IC50) required 3000 nM. Moreover, the Ratio in assay [4] worked out at 1.3; in assay [11], 0.9; in assay [13], 0.6. Further, the Safety ratio in the assay on BC [6] came to 1.1; in the assay on KB [8], 3.2; in the assay on BC [9], 7.3; in the assay on Vero [19] it was 0.6; in the assay with Vero [14], 1.1; in the assay on Vero [15], 7.3. The Safety ratio with KB [16] is 36.6; with KB [17], 5.6.

Turning to `CCc1nc(N)nc(N)c1-c1ccc(Cl)c(Cl)c1` [ETOPRINE], the inhibitory constant (Ki) turned out to be 41 nM in [1], 3.1 nM in [5], 53 nM in assay [7] and 1 nM in assay [10]. For the same compound, the Ratio in [4] stood at 41; in assay [11] it was 53; in [13], 3.1.

On to `COC(=O)CCCc1nc(N)nc(N)c1-c1ccccc1`, for which the inhibition constant Ki in [1] stood at 15 nM; in assay [5], 3.3 nM; in assay [7], 24 nM; in assay [10], 0.6 nM. Also, the Ratio amounted to 25 in [4], 40 in [11] and 5.5 in [13].

For the compound `COC(=O)CCCc1nc(N)nc(N)c1-c1cccc(Cl)c1`, the inhibition constant (Ki) in assay [1] is 1.8 nM; in [5], 0.77 nM; in assay [7], 2.7 nM; in assay [10], 0.5 nM. Moreover, the Ratio worked out at 3.6 in assay [4], 5.4 in assay [11] and 1.5 in assay [13].

Turning to `Nc1nc(N)c(-c2cccc(Cl)c2)c(CCOCCCOc2ccccc2)n1`, the Ki in assay [1] is 1.3 nM; in assay [5], 0.7 nM; in assay [7] it was 1.7 nM; in assay [10] it was 0.4 nM. For the same compound, the concentration for half-maximal inhibition (IC50) in the assay on KB [2] was determined as 6400 nM; in the assay with BC [3], 4900 nM. The Ratio worked out at 3.2 in [4], 4.2 in assay [11] and 1.7 in assay [13]. Besides, the Safety ratio with BC [6] was determined as 1.7; with KB [8] it was 1.4; in the assay on BC [9], 14; in the assay with Vero [19] it was 3.3; in the assay on Vero [14], 5.2; with Vero [15], 42.9. For the same compound, the results for the Safety ratio in the assay with KB [16] and with KB [17] were 18.3 and 2.2, respectively.

Take `CC1N=C(N)N=C(N)N1c1ccc(Cl)cc1` (stereo unspecified): the Ki in assay [1] is 1580 nM; in [5], 134 nM; in assay [7] it was 2430 nM; in assay [10], 4.1 nM. In addition, the Ratio stood at 386 in assay [4], 592 in [11], 31 in [12] and 32.7 in [13].

Turning to `CCc1nc(N)nc(N)c1-c1ccc(C)cc1`, the Ki is 88 nM in assay [1], 6.9 nM in assay [5], 284 nM in assay [7] and 0.4 nM in assay [10]. For the same compound, the Ratio in assay [4] worked out at 220; in assay [11], 710; in assay [13], 17.2.

As to `Nc1nc(N)c(-c2ccccc2)c(CCCc2ccccc2)n1`, the Ki in assay [1] is 1.9 nM; in [5] it was 1.1 nM; in assay [7], 4.7 nM; in assay [10], 0.5 nM. The concentration for half-maximal inhibition (IC50) with KB [2] came to 150000 nM; in the assay on BC [3], 250000 nM. The Ratio in assay [4] was found to be 3.8; in assay [11] it was 9.4; in [13] it was 2.2. Moreover, the Safety ratio was 92.6 in the assay with BC [6]; 17.4 in the assay with KB [8]; 1191 in the assay on BC [9]; above 5.8 with Vero [19]; above 18.5 in the assay on Vero [14]; above 238 in the assay on Vero [15]. The values for the Safety ratio in the assay with KB [16] and in the assay on KB [17] were 714 and 55.6, respectively.

For `Nc1nc(N)c(-c2ccc(Cl)cc2)c(CCCc2ccccc2)n1`, the inhibition constant (Ki) was 63 nM in [1], 15.1 nM in [5], 170 nM in assay [7] and 0.7 nM in assay [10]. Besides, the Ratio is 90 in [4], 243 in assay [11] and 21.6 in assay [13].

`COC(=O)CCCc1nc(N)nc(N)c1-c1ccc(Cl)cc1`: the Ki in assay [1] came out at 145 nM; in assay [5], 29.3 nM; in assay [7], 360 nM; in assay [10], 0.3 nM. The Ratio in assay [4] was 483; in [11], 1200; in [13], 97.7.

For `Cc1nc(N)nc(N)c1-c1cccc(Cl)c1`, the Ki turned out to be 9.8 nM in assay [1], 6.5 nM in assay [5], 14 nM in assay [7] and 1.9 nM in assay [10]. In addition, the Ratio stood at 5.2 in assay [4], 7.4 in assay [11] and 3.4 in assay [13].

Regarding `Nc1nc(N)c(-c2cccc(Cl)c2)c(CCCc2ccccc2)n1`, the Ki in assay [1] was 2.2 nM; in assay [5], 2 nM; in assay [7], 2 nM; in assay [10] it was 1.2 nM. In addition, the figures for the IC50 with KB [2], in the assay with BC [3] and with Vero [18] were 1600 nM, 1600 nM and 2100 nM, respectively. Moreover, the Ratio was 1.8 in assay [4], 1.7 in assay [11] and 1.7 in assay [13]. In addition, the Safety ratio with BC [6] came out at 0.4; with KB [8], 0.3; with BC [9], 2.4; in the assay on Vero [19] it was 0.4; in the assay with Vero [14], 0.6; in the assay with Vero [15], 3.1. Also, the Safety ratio came out at 2.4 in the assay on KB [16] and 0.4 with KB [17].

For `CCCCCCc1nc(N)nc(N)c1-c1ccccc1`, the Ki turned out to be 0.7 nM in assay [1], 0.4 nM in [5], 1.4 nM in [7] and 0.3 nM in assay [10]. The Safety ratio is on record as 89.3 with BC [6]; 17.7 in the assay with KB [8]; 4467 in the assay with BC [9]; 8.6 with Vero [19]; 18.3 in the assay on Vero [14]; 917 in the assay with Vero [15]. The Safety ratio with KB [16] was found to be 1883; in the assay on KB [17] it was 37.7.

For `NC1=NC(c2cccc(OCc3ccccc3)c2)N(c2cccc(Cl)c2)C(N)=N1` (stereo unspecified), the Ki in assay [1] worked out at 3.6 nM; in assay [5], 3.2 nM; in assay [7], 7.7 nM; in assay [20] it was 3.2 nM. Also, the IC50 was 8000 nM in the assay with KB [2], 22000 nM in the assay with BC [3] and above 50000 nM in the assay with Vero [18]. Also, the Ratio in assay [4] is 1.6; in [11], 3.3; in [12], 1.4; in assay [13], 1.4. The Safety ratio with BC [6] is given as 2.9; with KB [8], 1; in the assay on BC [9], 5.5; in the assay on Vero [19], above 6.1; in the assay with Vero [14] it was above 6.7; with Vero [15], above 12.5. In addition, the Safety ratio with KB [16] is recorded as 2; in the assay with KB [17] it was 1.1.

In the case of `CCc1nc(N)nc(N)c1-c1ccc2c(c1)OCO2`, the inhibition constant (Ki) in assay [1] is 121 nM; in [5], 8.3 nM; in assay [7], 269 nM; in assay [10], 1.1 nM. Further, the Ratio in assay [4] stood at 110; in assay [11], 244; in assay [13], 7.5.
